Data as given in ChEMBL document CHEMBL3351262, “Design and synthesis of new benzimidazole-carbazole conjugates for the stabilization of human telomeric DNA, telomerase inhibition, and their selective action on cancer cells” (J Med Chem, 2014).
The source made the active and inactive calls. No cut-off for these calls is given here.

Legend:
[1] = Binding affinity to human Hum21 [5'-G3(T2AG3)3-3'] G-quadruplex DNA at 0.4 uM in 10 mM pH 7.4 Tris-Hcl buffer containing 0.1 mM EDTA and 0.1 mM NaCl by fluorescence spectroscopy
HFF [2] = assay: Induction of apoptosis in HFF cells assessed as nuclear fragmentation at 10 uM after 12 hrs by propidium iodide staining based FACS analysis; type: cell-based; details: human
A549 [3] = assay: Cytotoxicity against human A549 cells at 0.5 to 8 uM after 72 hrs by MTT assay; type: functional, cell-based
Outline: (§1)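 Cells were seeded at 15.0 × 10³/well and grown 72 h to >70% confluency. They were treated with ligand or 0.1% DMSO in 10% FBS for 72 h at 37 °C, 5% CO2, then given fresh DMEM/10% FBS. MTT (5 mg/mL stock) was added for 4 h, formazan dissolved in DMSO, and read at 595 nm. Viability was normalized to untreated cells after DMSO-blank subtraction. Doses were run in triplicate, with at least three independent experiments.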

[4] = Displacement of thiazole orange from telomeric duplex DNA (unknown origin) in presence of 10 mM pH 7.4 Tris-Hcl buffer containing 0.1 mM EDTA and […] by fluorescent intercalator displacement assay
Calf thymus DNA [5] = assay: Binding affinity to calf thymus DNA in 10 mM pH 7.4 Tris-Hcl buffer containing 0.1 mM EDTA and 40 mM NaCl by fluorescence spectroscopy; type: nucleic-acid assay, Bos taurus
Outline: (§2)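 CT DNA was in the same Tris/EDTA buffer with 40 mM NaCl. 0.4 μM ligand was titrated with preformed DNA, incubated 10 min at 20 °C, and excited at 300 or 330 nm. Kd and binding stoichiometry n came from the emission titration.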

HeLa [6] = assay: Induction of apoptosis in human HeLa cells assessed as nuclear fragmentation at 10 uM after 12 hrs by propidium iodide staining based FACS analysis; type: functional, cell-based
[7] = Drug uptake in nucleus of human HeLa cells at 10 uM after 12 hrs by confocal microscopy; type: ADME, cell-based
Outline: (§3)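 Cells were grown on glass coverslips and treated with 10 μM ligand for 12 h. They were washed in DPBS, fixed in 4% paraformaldehyde for 10 min, and permeabilized with 0.1% Triton X-100 for 5 min. Nuclei were counterstained with propidium iodide. Blue ligand fluorescence and nuclear localization were imaged by confocal microscopy.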

Homo sapiens [8] = species on record: Homo sapiens; assay: Binding affinity to human Hum21 [5'-G3(T2AG3)3-3'] G-quadruplex DNA assessed as change in melting temperature in 10 mM pH 7.4 Tris-Hcl buffer containing 0.1 mM EDTA and […] measured after 12 hrs by UV-Vis absorption sperctrometry (reference value: 7 to 13 degC)
[9] = Binding affinity to human Hum21 [5'-G3(T2AG3)3-3'] G-quadruplex DNA at 5 uM in 10 mM pH 7.4 Tris-Hcl buffer containing 0.1 mM EDTA and 0.1 M NaCl by UV-Vis absorption sperctrometry
HEK-293T [10] = assay: Cytotoxicity against transformed HEK293T cells after 72 hrs by MTT assay; type: functional, cell-based; details: Homo sapiens; outline: as §1
Calf thymus DNA [11] = assay: Binding affinity to calf thymus DNA at 0.4 uM in 10 mM pH 7.4 Tris-Hcl buffer containing 0.1 mM EDTA and 40 mM NaCl by fluorescence spectroscopy; type: nucleic-acid assay; details: Bos taurus; outline: as §2
[12] = Selectivity index, ratio of Kd for calf thymus DNA to Kd for human Hum21 [5'-G3(T2AG3)3-3'] G-quadruplex DNA
Outline: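 Selectivity is the ratio of fluorescence-titration Kd for CT DNA (Tris-HCl pH 7.4, 40 mM NaCl, 0.1 mM EDTA) to Kd for preformed Hum21 G4 DNA (Tris-HCl pH 7.4, 0.1 M NaCl/KCl, 0.1 mM EDTA).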

HEK-293T [13] = assay: Cytotoxicity against transformed HEK293T cells at 2 and 5 uM after 15 days by MTT assay; details: Homo sapiens
HeLa [14] = assay: Cytotoxicity against human HeLa cells at 2 and 5 uM after 15 days by MTT assay
HFF [15] = assay: Cytotoxicity against HFF cells at 0.5 to 8 uM after 72 hrs by MTT assay; type: cell-based; details: human; outline: as §1
HeLa [16] = assay: Cytotoxicity against human HeLa cells at 0.5 to 8 uM after 72 hrs by MTT assay; type: functional, cell-based; outline: as §1
HeLa [17] = assay: Cytotoxicity against human HeLa cells after 72 hrs by MTT assay; type: functional, cell-based; outline: as §1
[18] = Binding affinity to human Hum21 [5'-G3(T2AG3)3-3'] G-quadruplex DNA at 0.4 uM in 10 mM pH 7.4 Tris-Hcl buffer containing 0.1 mM EDTA and […] by fluorescence spectroscopy
[19] = Drug uptake in nucleus of human HeLa cells at 10 uM after 12 hrs by propidium iodide staining; type: ADME, cell-based; outline: as §3
Homo sapiens [20] = species on record: Homo sapiens; assay: Induction of formation of human Hum21 [5'-G3(T2AG3)3-3'] G-quadruplex DNA at [compound]/[DNA] ratio of 5 in 10 mM pH 7.4 Tris-Hcl buffer containing 0.1 mM EDTA and […] by CD spectroscopy
Outline: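 Hum21 was folded in the presence of ligand at the stated [L]:[DNA] ratio in 10 mM Tris-HCl pH 7.4, 0.1 mM EDTA, 0.1 M KCl or NaCl. Annealing was 95 °C for 5 min with slow cooling to 24 °C over 24 h. Topology was read from CD spectra recorded at 20 °C.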

[21] = target: T1, Telomerase reverse transcriptase (Homo sapiens, UniProt O14746); assay: Inhibition of telomerase isolated form human A549 cells by TRAP-LIG assay
T1 sequence (O14746 whole entry): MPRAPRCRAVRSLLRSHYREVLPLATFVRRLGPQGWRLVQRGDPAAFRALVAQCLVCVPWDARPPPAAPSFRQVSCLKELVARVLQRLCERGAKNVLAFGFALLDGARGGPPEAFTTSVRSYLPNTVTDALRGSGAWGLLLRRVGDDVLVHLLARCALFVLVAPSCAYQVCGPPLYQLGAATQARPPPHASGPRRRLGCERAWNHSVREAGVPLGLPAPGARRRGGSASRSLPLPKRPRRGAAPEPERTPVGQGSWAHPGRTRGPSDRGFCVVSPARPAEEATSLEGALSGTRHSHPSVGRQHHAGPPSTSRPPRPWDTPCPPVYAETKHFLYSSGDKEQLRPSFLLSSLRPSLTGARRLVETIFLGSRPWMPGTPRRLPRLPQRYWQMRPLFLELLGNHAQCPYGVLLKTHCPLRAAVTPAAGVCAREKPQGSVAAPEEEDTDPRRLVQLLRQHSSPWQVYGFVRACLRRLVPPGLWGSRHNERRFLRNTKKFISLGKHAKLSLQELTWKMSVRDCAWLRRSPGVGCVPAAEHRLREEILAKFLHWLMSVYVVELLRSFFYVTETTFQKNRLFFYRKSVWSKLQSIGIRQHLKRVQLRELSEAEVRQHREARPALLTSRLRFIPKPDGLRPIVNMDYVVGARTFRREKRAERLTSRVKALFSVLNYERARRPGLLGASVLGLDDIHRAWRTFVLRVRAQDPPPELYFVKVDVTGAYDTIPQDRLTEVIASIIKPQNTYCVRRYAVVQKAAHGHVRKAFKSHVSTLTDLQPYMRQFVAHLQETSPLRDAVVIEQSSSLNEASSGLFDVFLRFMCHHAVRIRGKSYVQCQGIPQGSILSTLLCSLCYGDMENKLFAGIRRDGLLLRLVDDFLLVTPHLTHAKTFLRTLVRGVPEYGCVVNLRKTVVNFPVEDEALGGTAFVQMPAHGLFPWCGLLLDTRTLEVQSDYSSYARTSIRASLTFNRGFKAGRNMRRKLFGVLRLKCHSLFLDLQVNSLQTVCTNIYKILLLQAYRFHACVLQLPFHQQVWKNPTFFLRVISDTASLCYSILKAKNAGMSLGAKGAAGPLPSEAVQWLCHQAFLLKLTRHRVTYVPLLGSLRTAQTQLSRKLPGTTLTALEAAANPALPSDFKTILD

[22] = Displacement of thiazole orange from human Hum21 [5'-G3(T2AG3)3-3'] G-quadruplex DNA in presence of 10 mM pH 7.4 Tris-Hcl buffer containing 0.1 mM EDTA and […] by fluorescent intercalator displacement assay
A549 [23] = assay: Cytotoxicity against human A549 cells after 72 hrs by MTT assay; type: functional, cell-based; details: A549, 72 h; outline: as §1
[24] = target: T1, Telomerase reverse transcriptase; assay: Total inhibition of telomerase isolated form human A549 cells by TRAP-LIG assay
HeLa [25] = assay: Induction of apoptosis in human HeLa cells at 10 uM after 12 hrs by Annexin V and propidium iodide staining based FACS analysis; type: functional
Outline: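 HeLa cells were seeded at 0.25 million per well, and after 24 h exposed to 10 μM ligand for 12 h. Cells were washed, trypsinized and resuspended in HEPES binding buffer (0.14 M NaCl, 2.5 mM CaCl2). They were stained with Annexin V-FITC and PI (final 1 μg/mL, 5 min), then analyzed by flow cytometry. Gated Annexin-only-positive cells were scored as apoptotic.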

[26] = Displacement of thiazole orange from calf thymus double stranded DNA in presence of 10 mM pH 7.4 Tris-Hcl buffer containing 0.1 mM EDTA and […] by fluorescent intercalator displacement assay; parameters: species or system Bos taurus

| SMILES | Kd [1] [µM] | Activity (HFF [2]) | Activity (A549 [3]) | Kd (Calf thymus DNA [5]) [µM] | Activity (HeLa [6]) | Drug uptake [7] | ΔTm (Homo sapiens [8]) [°C] | Kd [9] [µM] | IC50 (HEK-293T [10]) [µM] | Activity (Calf thymus DNA [11]) | Ratio [12] | inhibition (HEK-293T [13]) | inhibition (HeLa [14]) | Activity (HFF [15]) | Activity (HeLa [16]) | IC50 (HeLa [17]) [µM] | Kd [18] [µM] | Drug uptake [19] | Activity (Homo sapiens [20]) | IC50 [21] [µM] | further results |
| --- | --- | --- | --- | --- | --- | --- | --- | --- | --- | --- | --- | --- | --- | --- | --- | --- | --- | --- | --- | --- | --- |
| CN1CCN(CCCCn2c3ccc(-c4nc5cc(N6CCN(CCO)CC6)ccc5[nH]4)cc3c3cc(-c4nc5cc(N6CCN(CCO)CC6)ccc5[nH]4)ccc32)CC1 | 0.08 | Non-toxic | Active | 25 | Active | Active | 19 | 0.05 | 8 | inactive | 500 | Active | Active | Non-toxic | Active | 8 | 0.03 | Active | Active | 0.6 | DC50 ([4]; read-out: DC50): > 8 µM; DC50 [22]: 1.12 µM; IC50 (A549 [23]): 8 µM; concentration giving total telomerase inhibition [24]: 1 µM; Activity (HeLa [25]): 55%; DC50 ([26]; read-out: DC50): 7.71 µM |
| CN1CCN(CCCCn2c3ccc(-c4nc5cc(N6CCN(C)CC6)ccc5[nH]4)cc3c3cc(-c4nc5cc(N6CCN(C)CC6)ccc5[nH]4)ccc32)CC1 | 0.15 | Non-toxic | Active | 196 | Active | Active | 16 | 0.34 | 8 | inactive | 576 | Active | Active | Non-toxic | Active | 8 | 0.1 | Active | inactive | 0.9 | DC50 [4]: Not Active; DC50 [22]: 0.61 µM; IC50 (A549 [23]): 8 µM; concentration giving total telomerase inhibition [24]: 1 µM; Activity (HeLa [25]): 25%; DC50 [26]: Not Active |
